# Assay results published in ChEMBL document CHEMBL4414612, “Synthesis and Pharmacological Evaluation of 1-Phenyl-3-Thiophenylurea Derivatives as Cannabinoid Type-1 Receptor Allosteric Modulators” (J Med Chem, 2019).
# Experiments:
# Cannabinoid receptor 2 [1] = molecular target: T1, Cannabinoid receptor 2 (Homo sapiens, UniProt P34972); experiment: (§1) Antagonist activity at human CB2 receptor expressed in CHO cells co-expressing Galpha16 assessed as inhibition of EC80 CP55,940-induced calcium mobilization preincubated for 15 mins followed by […] addition measured at 1 sec interval for 90 secs by calcium-5 dye based FLIPR assay; type: functional, cell-based
# Procedure, shortened: (§2)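 CB2 antagonist mode in stable human CB2-CHO-RD-HGA16 cells. Cells were dye-loaded, then pretreated with compound for 15 min at 37 °C. CP55,940 was added at its EC80 at the 10 s point, and calcium fluorescence was recorded every 1 s over 90 s.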
# Cannabinoid receptor 1 [2] = molecular target: T2, Cannabinoid receptor 1 (Homo sapiens, UniProt P21554); experiment: Inverse agonist activity at human CB1 receptor expressed in HEK293 cell membranes assessed as suppression of [35S]GTPgammaS binding at 10 uM incubated for 60 mins by scintillation counting method; details: hek293, 1 h
# Procedure, shortened: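 Inverse agonism on human CB1-HEK293 membranes: compounds were incubated 60 min with 0.1 nM [35S]GTPγS and 30 µM GDP, with no CP55,940 present. Buffer was Tris/MgCl2/EGTA pH 7.4 with 0.5% BSA, at 30 °C. Binding was read by filtration and scintillation counting and normalized to basal (vehicle = 0%).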
# Cannabinoid receptor 2 [3] = molecular target: T1, Cannabinoid receptor 2; experiment: Agonist activity at human CB2 receptor expressed in CHO cells co-expressing Galpha16 assessed as increase in calcium mobilization at 10 uM measured at 1 sec interval for 90 secs by calcium-5 dye based FLIPR assay relative to CP55,940; type: functional, cell-based
# Cannabinoid receptor 2 [4] = molecular target: T1, Cannabinoid receptor 2; experiment: as §1, with “mobilization at 10 uM” for “mobilization”, “assay relative to CP55,940” for “assay”; type: functional, cell-based; procedure, shortened: as §2
# Cannabinoid receptor 1 [5] = molecular target: T2, Cannabinoid receptor 1; experiment: Allosteric modulator activity at human CB1 receptor expressed in HEK293 cell membranes assessed as suppression of 100 nM CP55,940-induced [35S]GTPgammaS binding incubated for 60 mins by scintillation counting method; type: functional
# Cannabinoid receptor 1 [6] = molecular target: T2, Cannabinoid receptor 1; experiment: Allosteric modulator activity at human CB1 receptor expressed in CHO-RD-HGA16 cells co-expressing Galpha16 assessed as suppression of 100 nM CP55,940-induced calcium mobilization pre-incubated for 15 mins by Calcium 5 dye based FLIPR assay; type: functional, cell-based
# T1 sequence (P34972 whole entry): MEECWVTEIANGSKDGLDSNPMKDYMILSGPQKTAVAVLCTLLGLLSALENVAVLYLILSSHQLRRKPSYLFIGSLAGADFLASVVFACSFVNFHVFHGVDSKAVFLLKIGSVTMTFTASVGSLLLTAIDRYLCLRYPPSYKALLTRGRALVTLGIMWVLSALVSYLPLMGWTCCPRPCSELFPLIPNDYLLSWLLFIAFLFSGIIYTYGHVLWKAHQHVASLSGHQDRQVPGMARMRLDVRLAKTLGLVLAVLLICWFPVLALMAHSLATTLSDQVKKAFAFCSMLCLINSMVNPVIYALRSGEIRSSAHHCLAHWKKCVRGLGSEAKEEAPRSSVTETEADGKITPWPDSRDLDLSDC
# T2 sequence (P21554 whole entry): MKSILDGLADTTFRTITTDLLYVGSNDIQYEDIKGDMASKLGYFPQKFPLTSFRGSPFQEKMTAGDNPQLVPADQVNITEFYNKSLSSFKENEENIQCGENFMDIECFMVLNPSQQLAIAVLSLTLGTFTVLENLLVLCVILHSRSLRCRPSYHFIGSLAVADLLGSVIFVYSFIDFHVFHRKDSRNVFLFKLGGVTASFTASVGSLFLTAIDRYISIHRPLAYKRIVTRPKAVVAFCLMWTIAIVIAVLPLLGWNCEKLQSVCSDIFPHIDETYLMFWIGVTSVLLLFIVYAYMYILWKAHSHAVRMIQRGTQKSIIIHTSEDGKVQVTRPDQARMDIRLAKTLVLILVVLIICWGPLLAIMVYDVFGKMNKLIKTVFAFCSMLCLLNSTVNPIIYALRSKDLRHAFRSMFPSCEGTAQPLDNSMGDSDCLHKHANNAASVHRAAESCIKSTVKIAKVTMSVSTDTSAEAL
compound,measurement,setting,value
O=C(Nc1ccc(Cl)cc1)Nc1ccc(-c2ccncc2)s1,IC50,Cannabinoid receptor 2 [1],> 10 µM
same,inhibition (INH),Cannabinoid receptor 1 [2],Active
same,Emax,Cannabinoid receptor 2 [3],< 10%
same,inhibition,Cannabinoid receptor 2 [4],< 50%
same,IC50,Cannabinoid receptor 1 [5],263 nM
O=C(Nc1ccc(Cl)cc1)Nc1ccc(-c2cccc(F)c2)s1,IC50,Cannabinoid receptor 2 [1],> 10 µM
same,inhibition (INH),Cannabinoid receptor 1 [2],Active
same,Emax,Cannabinoid receptor 2 [3],< 10%
same,inhibition,Cannabinoid receptor 2 [4],< 50%
O=C(Nc1ccc(Cl)cc1)N[C@@H]1CCCN(c2ccccc2)C1,IC50,Cannabinoid receptor 2 [1],> 10 µM
same,IC50,Cannabinoid receptor 1 [6],3880 nM
same,inhibition (INH),Cannabinoid receptor 1 [2],Active
same,Emax,Cannabinoid receptor 2 [3],< 10%
same,inhibition,Cannabinoid receptor 2 [4],< 50%
same,IC50,Cannabinoid receptor 1 [5],> 10000 nM
O=C(Nc1ccc(Cl)cc1)Nc1ccc(-c2ccc(Cl)c(Cl)c2)s1,IC50,Cannabinoid receptor 2 [1],> 10 µM
same,inhibition (INH),Cannabinoid receptor 1 [2],Active
same,Emax,Cannabinoid receptor 2 [3],< 10%
same,inhibition,Cannabinoid receptor 2 [4],< 50%
COc1cccc(-c2ccc(NC(=O)Nc3ccc(Cl)cc3)s2)c1,IC50,Cannabinoid receptor 2 [1],> 10 µM
same,inhibition (INH),Cannabinoid receptor 1 [2],Active
same,Emax,Cannabinoid receptor 2 [3],< 10%
same,inhibition,Cannabinoid receptor 2 [4],< 50%
O=C(Nc1ccc(Cl)cc1)Nc1cncc(-c2ccccc2)c1,IC50,Cannabinoid receptor 2 [1],> 10 µM
same,IC50,Cannabinoid receptor 1 [6],292 nM
same,inhibition (INH),Cannabinoid receptor 1 [2],Active
same,Emax,Cannabinoid receptor 2 [3],< 10%
same,inhibition,Cannabinoid receptor 2 [4],< 50%
same,IC50,Cannabinoid receptor 1 [5],> 10000 nM
O=C(Nc1ccc(Cl)cc1)Nc1ncc(-c2ccccc2)s1,IC50,Cannabinoid receptor 2 [1],> 10 µM
same,inhibition (INH),Cannabinoid receptor 1 [2],Active
same,Emax,Cannabinoid receptor 2 [3],< 10%
same,inhibition,Cannabinoid receptor 2 [4],< 50%
O=C(Nc1ccc(Cl)cc1)Nc1ccc(-c2ccc(F)cc2F)s1,IC50,Cannabinoid receptor 2 [1],> 10 µM
same,inhibition (INH),Cannabinoid receptor 1 [2],Active
same,Emax,Cannabinoid receptor 2 [3],< 10%
same,inhibition,Cannabinoid receptor 2 [4],< 50%
COc1ccc(-c2cccc(N3CCCC3)n2)cc1NC(=O)Nc1ccc(Cl)cc1,IC50,Cannabinoid receptor 2 [1],> 10 µM
same,inhibition (INH),Cannabinoid receptor 1 [2],Active
same,Emax,Cannabinoid receptor 2 [3],< 10%
same,inhibition,Cannabinoid receptor 2 [4],< 50%
O=C(Nc1ccc(Cl)cc1)Nc1ccc(-c2cc(Cl)cc(Cl)c2)s1,IC50,Cannabinoid receptor 2 [1],> 10 µM
same,inhibition (INH),Cannabinoid receptor 1 [2],Active
same,Emax,Cannabinoid receptor 2 [3],< 10%
same,inhibition,Cannabinoid receptor 2 [4],< 50%
O=C(Nc1ccc(Cl)cc1)Nc1ccc(-c2ccccc2Cl)s1,IC50,Cannabinoid receptor 2 [1],> 10 µM
same,inhibition (INH),Cannabinoid receptor 1 [2],Active
same,Emax,Cannabinoid receptor 2 [3],< 10%
same,inhibition,Cannabinoid receptor 2 [4],< 50%
CS(=O)(=O)c1cccc(-c2ccc(NC(=O)Nc3ccc(Cl)cc3)s2)c1,IC50,Cannabinoid receptor 2 [1],> 10 µM
same,inhibition (INH),Cannabinoid receptor 1 [2],Active
same,Emax,Cannabinoid receptor 2 [3],< 10%
same,inhibition,Cannabinoid receptor 2 [4],< 50%
Cc1cccc(-c2ccc(NC(=O)Nc3ccc(Cl)cc3)s2)c1,IC50,Cannabinoid receptor 2 [1],> 10 µM
same,inhibition (INH),Cannabinoid receptor 1 [2],Active
same,Emax,Cannabinoid receptor 2 [3],< 10%
same,inhibition,Cannabinoid receptor 2 [4],< 50%
COC(=O)c1cccc(-c2ccc(NC(=O)Nc3ccc(Cl)cc3)s2)c1,IC50,Cannabinoid receptor 2 [1],> 10 µM
same,inhibition (INH),Cannabinoid receptor 1 [2],Active
same,Emax,Cannabinoid receptor 2 [3],< 10%
same,inhibition,Cannabinoid receptor 2 [4],< 50%
same,IC50,Cannabinoid receptor 1 [5],2350 nM
COc1ccccc1-c1ccc(NC(=O)Nc2ccc(Cl)cc2)s1,IC50,Cannabinoid receptor 2 [1],> 10 µM
same,inhibition (INH),Cannabinoid receptor 1 [2],Active
same,Emax,Cannabinoid receptor 2 [3],< 10%
same,inhibition,Cannabinoid receptor 2 [4],< 50%
COc1ccc(-c2ccc(NC(=O)Nc3ccc(Cl)cc3)s2)cc1,IC50,Cannabinoid receptor 2 [1],> 10 µM
same,inhibition (INH),Cannabinoid receptor 1 [2],Active
same,Emax,Cannabinoid receptor 2 [3],< 10%
same,inhibition,Cannabinoid receptor 2 [4],< 50%
O=C(Nc1ccc(Cl)cc1)Nc1ccc(-c2ccc(F)cc2)s1,IC50,Cannabinoid receptor 2 [1],> 10 µM
same,inhibition (INH),Cannabinoid receptor 1 [2],Active
same,Emax,Cannabinoid receptor 2 [3],< 10%
same,inhibition,Cannabinoid receptor 2 [4],< 50%
O=C(Nc1ccc(Cl)cc1)Nc1csc(-c2ccccc2)c1,IC50,Cannabinoid receptor 2 [1],> 10 µM
same,inhibition (INH),Cannabinoid receptor 1 [2],Active
same,Emax,Cannabinoid receptor 2 [3],< 10%
same,inhibition,Cannabinoid receptor 2 [4],< 50%
O=C(Nc1ccc(Cl)cc1)Nc1ccc(-c2ccc(Cl)cc2)s1,IC50,Cannabinoid receptor 2 [1],> 10 µM
same,inhibition (INH),Cannabinoid receptor 1 [2],Active
same,Emax,Cannabinoid receptor 2 [3],< 10%
same,inhibition,Cannabinoid receptor 2 [4],< 50%
CC(=O)c1cccc(-c2ccc(NC(=O)Nc3ccc(Cl)cc3)s2)c1,IC50,Cannabinoid receptor 2 [1],> 10 µM
same,inhibition (INH),Cannabinoid receptor 1 [2],Active
same,Emax,Cannabinoid receptor 2 [3],< 10%
same,inhibition,Cannabinoid receptor 2 [4],< 50%
O=C(Nc1ccc(Cl)cc1)Nc1ccc(-c2cccnc2)s1,IC50,Cannabinoid receptor 2 [1],> 10 µM
same,inhibition (INH),Cannabinoid receptor 1 [2],Active
same,Emax,Cannabinoid receptor 2 [3],< 10%
same,inhibition,Cannabinoid receptor 2 [4],< 50%
O=C(Nc1ccc(Cl)cc1)Nc1ccc(-c2cccc(Cl)c2)s1,IC50,Cannabinoid receptor 2 [1],> 10 µM
same,inhibition (INH),Cannabinoid receptor 1 [2],Active
same,Emax,Cannabinoid receptor 2 [3],< 10%
same,inhibition,Cannabinoid receptor 2 [4],< 50%
